Compounds with a hit are over-represented: about 0.79% of the library has one in this group of screens.
mIAP act: increases mouse intestinal alkaline phosphatase activity; muIAP, CDP-Star luminescence, 30 min; active compounds read high; 1 = vehicle-only enzyme signal, 0 = enzyme-free wells; activation factor at 10 µM; hit rate 0.24% among 330,000;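 active = activation factor of at least 2 at 20 µM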
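System: mouse IAP enzyme. Reagent: CDP-Star chemiluminescent phosphatase substrate. Benchmarks: DMSO wells, no-enzyme wells. Times: 30 min enzyme-substrate-compound incubation at room temperature. Detection: luminescence from enzymatic CDP-Star hydrolysis. Doses: test compounds delivered from DMSO solution.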
bIAP activator: intestinal alkaline phosphatase (bovine) activation; hit rate 0.17% among 200,000; purified bovine IAP, CDP-star luminescence, 30 min; active compounds read high; fold of DMSO-control signal, blank-subtracted; activation factor at 20 µM;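 active = activation factor of 2 or more at 20 µM, a signal rise over negative controls twice the positive control's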
mIAP inh: blocks mouse intestinal alkaline phosphatase. purified mouse IAP, CDP-Star luminescence, 30 min. inhibition, % at 10 µM. hit rate 0.2% among 330,000;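 active = inhibition of at least 40% at 10 µM in the primary screen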;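 note: plate controls were DMSO with enzyme for no effect and no enzyme wells for full effect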
bIAP inh: intestinal alkaline phosphatase (bovine) inhibition; AID 1019; purified bovine IAP, CDP-star luminescence, 30 min; inhibition, % at 20 µM; 190,000 tested, under 10 active;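 active = over 50% inhibition of intestinal alkaline phosphatase at 20 µM in the single-dose screen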
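Incubation: 30 min reaction at room temperature / Material: purified bovine intestinal alkaline phosphatase (IAP) enzyme / Input: enzyme at 1/65,000,000 dilution / Dosing: 20 µM single dose / Signal: CDP-star luminescence signal / Reagent: CDP-star chemiluminescent phosphatase substrate, 30 µM final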
hIAP inh: human IAP inhibition; AID 2544; inhibition, % at 10 µM; purified IAP, CDP-Star luminescence, 30 min; P09923; hit rate 0.12% among 330,000;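 active = inhibition reaching a set limit with compound at 10 µM in the primary screen, cut at about 35% in these data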;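 note: plate controls were DMSO wells with enzyme for no effect and no-enzyme buffer wells for full effect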
Target sequence (P09923 whole entry, looked up): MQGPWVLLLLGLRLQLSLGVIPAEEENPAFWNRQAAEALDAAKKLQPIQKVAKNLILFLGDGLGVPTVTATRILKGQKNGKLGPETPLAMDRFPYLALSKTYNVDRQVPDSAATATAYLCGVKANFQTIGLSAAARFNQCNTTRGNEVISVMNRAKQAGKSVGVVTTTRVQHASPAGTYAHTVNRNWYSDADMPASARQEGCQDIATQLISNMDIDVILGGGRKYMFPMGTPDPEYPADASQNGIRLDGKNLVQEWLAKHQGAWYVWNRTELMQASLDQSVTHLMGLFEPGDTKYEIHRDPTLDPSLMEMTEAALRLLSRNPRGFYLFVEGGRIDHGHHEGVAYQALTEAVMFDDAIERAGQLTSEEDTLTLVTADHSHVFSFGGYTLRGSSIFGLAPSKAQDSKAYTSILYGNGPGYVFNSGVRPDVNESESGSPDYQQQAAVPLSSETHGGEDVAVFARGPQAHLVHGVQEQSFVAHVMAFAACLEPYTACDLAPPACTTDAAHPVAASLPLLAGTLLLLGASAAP
hIAP act: increases human intestinal alkaline phosphatase activity | purified human IAP, CDP-Star luminescence, 30 min; active compounds read high; 1 = vehicle-only enzyme, 0 = enzyme-free background | P09923 | hit rate 0.16% among 330,000 | activation factor at 10 µM;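 active = activation factor of the enzyme at least 2-fold when tested at 20 µM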
mIAP inh confirm: mouse IAP inhibition confirmation | AID 434971 | purified mouse IAP, CDP-Star luminescence, 30 min | shares compounds with mIAP inh | inhibition, % at 10 µM | hit rate 4.7% among 11,000;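 active = inhibition of at least 40% at 10 µM in either of the two replicates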;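 note: plate controls were DMSO wells with enzyme for no effect and buffer wells lacking enzyme for full effect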
* hit, by the source's call; i = inactive; x = no result given.

SMILES	mIAP act	bIAP activator	mIAP inh	bIAP inh	hIAP inh	hIAP act	mIAP inh confirm
O=C(Nc1ccc(Cl)cc1)NC1CCCCC1Cc1ccco1 (stereo not drawn)	7.8*	1.6	i	-56	-20	1.2	-111
O=C(N/N=C/c1ccc([N+](=O)[O-])o1)c1ccc2c(c1)OCO2	0.55	x	45*	x	-8	1.1	55*
O=C(N/N=C/c1ccc([N+](=O)[O-])o1)c1cc2ccccc2o1	0.6	x	40*	x	7	0.93	59*
CN(C)CCNC(C(=O)Nc1cccc(C(F)(F)F)c1)c1ccccc1 (stereo not drawn)	1.1	1.2	-8	-19	-24	1.2	x
CC(=O)Nc1sc(N/N=C\c2ccccc2)nc1-c1cccs1	0.78	1	22	-3	-7	1.1	x
O=C(Cc1ccc2c(c1)OCO2)NN=Cc1ccc([N+](=O)[O-])o1	0.46	x	54*	x	-15	1.2	69*
S=C(NCc1ccccc1)NC1CCSc2ccccc21 (stereo not drawn)	4.4*	x	-342	x	-6	1.1	-151
COc1cccc(CC(NC(C)=O)C(=O)NC2CCN(C(=O)NCc3ccccc3)CC2)c1 (stereo not drawn)	1.1	x	-8	x	-12	1.1	x
Cc1nc2c3ccccc3nc(NNC(=O)CCC(=O)N3CCN(c4ccc(F)cc4)CC3)n2n1	0.94	x	6	x	22	0.78	x
Cc1cc(/C=C2\SC(=S)NC2=O)c(C)n1-c1cccc(O)c1	0.24	x	76*	x	12	0.88	75*
CCOP(=O)(OCC)C(NC(=O)Nc1ccc(C)c(Cl)c1)c1ccccc1 (stereo not drawn)	3.4*	1.1	-237	-6	8	0.92	-159
O=C(c1ccc(COc2ccc(Cl)cc2Cl)o1)N1CCCC1	1	x	-3	x	-6	1.1	x
CCOc1ccccc1NC(=O)CN1CCC(NC(=O)Nc2ccccc2)CC1	3.5*	x	-249	x	-81	1.8	-199
COc1ccc(/C=C(\CC(=O)O)c2nc3ccccc3o2)cc1	1.1	1.1	-11	-12	-13	1.1	x
O=C1CC(c2ccco2)CC(O)=C1C=Nc1cc(Cl)ccc1O (stereo not drawn)	0.36	1.4	64*	-42	-68	1.7	70*
CC1CCCC(NC(=S)Nc2ccc(SC(F)F)cc2)C1C (stereo not drawn)	8.1*	0.8	i	24	-15	1.1	-109
CCCSc1n[nH]c(NC(C)=O)n1	0.93	1	7	0	-3	1	x
Cc1ccc(NC(=O)NC2CCCCCCC2)cc1C	3.3*	x	-233	x	-46	1.5	-156
O=C(CCCN1C(=O)/C(=C/c2ccco2)SC1=S)Nc1ccccc1C(=O)O	0.31	x	69*	x	7	0.93	62*
Cn1c(=O)[nH]c(=O)c2c1nc(N1CCCCCC1)n2CCSc1nc2ccccc2o1	1.1	0.9	-11	5	0	1	x
S=C(NCCc1ccccc1)NC1CCCCCC1	1.3	0.5	-26	49	-1	1	x
C#CCOCCOCCOCCNc1nc(N2CCN(C(=O)CCCCCCCCCCNC(=O)Cn3cc(C[C@@H](C)O)nn3)CC2)nc(N2CCN(C(=O)CCCCCCCCCCNC(=O)[C@H](CCCCN)n3cc(C[C@@H](C)CC)nn3)CC2)n1	2.7*	x	-173	x	-9	1.1	-176
CN1C(=O)CSc2ccc(NC(=O)NCc3ccccc3)cc21	1.3	1	-34	3	-10	1.1	x
CC(NC(=O)Nc1ccc(Cl)cc1)c1ccc2c(c1)OCO2 (stereo not drawn)	2.8*	x	-184	x	-14	1.1	-153
CCN(CC)S(=O)(=O)c1ccc(NC(=O)Nc2cccc(C(F)(F)F)c2)cc1	2.8*	0.8	-181	16	26	0.74	-103
SMILES	mIAP act	bIAP activator	mIAP inh	bIAP inh	hIAP inh	hIAP act	mIAP inh confirm
CN(C)c1cc[n+](CCC(=O)Nc2cccc([N+](=O)[O-])c2N)cc1	1	1	-2	-2	8	0.92	x
Cc1ccccc1NC(=S)NCCC(c1ccccc1)c1ccccc1	3.7*	1.1	-269	-10	-1	1	-96
CC(/C=N/n1c(-c2ccco2)n[nH]c1=S)=C\c1ccco1	0.5	0.8	50*	18	7	0.93	52*
CC(=O)Oc1cc2cccc(OC(C)=O)c(=O)c2c(OC(C)=O)c1OC(C)=O	0.55	1	45*	-4	9	0.91	49*
Cc1cccc(-c2n[nH]c(=S)n2/N=C/C=C/c2ccco2)c1	0.54	x	46*	x	-8	1.1	53*
NC(=O)c1sc2nc(-c3ccco3)ccc2c1N	0.56	0.9	44*	6	-5	1.1	52*
COc1cc2c(cc1OC)C1=C(C#N)CC/C(=N\S(=O)(=O)c3ccccc3)N1CC2	1.1	1	-8	-4	2	0.98	x
Cc1ccc(OCC(=O)Nc2cccc(O)c2)cc1C	0.94	1	6	-4	5	0.95	x
Cc1c(Cl)cccc1NC(=S)NCCC(c1ccccc1)c1ccccc1	4.1*	0.8	-312	16	3	0.97	-375
COc1ccc(C(C(=O)NC2CCCC2)N(Cc2cccnc2)C(=O)Cc2cccs2)cc1OC (stereo not drawn)	1	x	-1	x	-7	1.1	x
O=C(Nc1cccc(Cl)c1)Nc1ccc2c(c1)OCO2	2.6*	0.8	-162	18	5	0.95	-146
O=C(N/N=C/c1ccc([N+](=O)[O-])o1)c1ccncc1	0.57	x	43*	x	-14	1.1	48*
O=C(NCCCCc1ccccc1)Nc1cccc(F)c1	2.5*	x	-146	x	-18	1.2	-129
Cc1ccc(C(C)NC(=S)NC2CCCCC2)cc1C (stereo not drawn)	1.6	x	-62	x	4	0.96	x
CCC(=O)Nc1sc2c(c1C#N)CCC2	1	0.9	-1	7	-3	1	x
CCOc1cc(S(=O)(=O)Nc2ccccc2CC)ccc1Cl	1	0.8	0	21	9	0.91	x
C#CCOCCOCCOCCNc1nc(N2CCN(C(=O)CCCCCCCCCCNC(=O)[C@H]([C@@H](C)CC)n3cc(CCCCN=C(N)N)nn3)CC2)nc(N2CCN(C(=O)CCCCCCCCCCNC(=O)[C@@H]([C@H](C)O)n3cc(C)nn3)CC2)n1	4.7*	x	-366	x	-8	1.1	i
COc1ccc2[nH]c3c(c2c1)CCN1C(=O)C(CC(=O)NC/C=C(\C)CCC=C(C)C)C[C@H](C(=O)N(C(C)C)C(C)C)[C@@]31C (stereo partly drawn)	2.2*	x	-116	x	x	x	-100
O=C1/C(=C\c2ccc3ccccc3c2)CCCc2ccccc21	0.93	1	7	4	6	0.94	x
C#CCOCCOCCOCCNc1nc(N2CCN(C(=O)CCCCCCCCCCNC(=O)[C@@H](CCSC)n3cc(CCO)nn3)CC2)nc(N2CCN(C(=O)CCCCCCCCCCNC(=O)[C@H](CCCN=C(N)N)n3cc(C[C@@H](C)CC)nn3)CC2)n1	7.7*	x	i	x	-58	1.6	i
Cc1nn(-c2ncc(C(F)(F)F)cc2Cl)c(=O)n1-c1cccc(Cl)c1	1	1	-2	-2	-4	1	x
COc1ccc(NC(=O)Nc2cccc3c2O[C@H](CN(C)Cc2ccc(-c4ccccc4)cc2)[C@@H](C)CN([C@H](C)CO)C3=O)cc1	1.1	x	-15	x	4	0.96	x
Cc1ccccc1NC(=O)CCCSc1nc2ccccc2s1	1.2	1	-17	4	-35	1.4	x
CC(Cc1ccc(O)c(O)c1)C(C)Cc1ccc(O)c(O)c1 (stereo not drawn)	0.42	x	58*	x	-14	1.1	51*
CCn1c(CNc2nc3ccccc3n2C(C)C)nc2ccccc21	2*	3.1*	-100	-210	-21	1.2	-97

High-throughput results as filed in PubChem.
